Active and inactive are the calls of the source. The rule behind the calls is not given here.
Experiments:
HeLa = test: Antiproliferation activity against human HeLa cells assessed as reduction in cell viability incubated for 72 hrs by MTT assay; format: functional, cell-based
Summary of the method: (§1)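 MTT assay. Cells were plated overnight and exposed to a range of concentrations for 72 h. MTT was then added for 4 h and absorbance read at 570 nm. Inhibition% = [(control − compound)/(control − blank)] × 100. IC50 was fitted from the curves. Mean ± S.D. of 3–5 separate experiments. RPMI 1640 + 10% FBS; MCF10A in DMEM/F12 with 5% horse serum, EGF, hydrocortisone, insulin and cholera toxin.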

MDA-MB-231 = test: Antiproliferation activity against human MDA-MB-231 cells assessed as reduction in cell viability incubated for 72 hrs measured after 4 hrs by MTT assay; format: functional, cell-based; summary of the method: as §1
MCF7 = test: Antiproliferation activity against human MCF7 cells assessed as reduction in cell viability incubated for 72 hrs by MTT assay; format: functional, cell-based; conditions: MCF7, 72 h; summary of the method: as §1
A549 = test: Antiproliferation activity against human A549 cells assessed as reduction in cell viability incubated for 72 hrs by MTT assay; format: functional, cell-based; conditions: A549, 72 h; summary of the method: as §1
T47D = test: Antiproliferation activity against human T47D cells assessed as reduction in cell viability incubated for 72 hr by MTT assay; format: functional, cell-based; summary of the method: as §1
[1] = Inhibition of hedgehog pathway in mouse NIH/3T3 cells harboring GRE-Luc assessed as inhibition of SAG-induced Hh signaling pathway by dual luciferase reporter gene assay; format: cell-based; conditions: NIH3T3
Summary of the method: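 NIH3T3 cells co-transfected with 8×3' Gli-BS-delta51-Luc II firefly reporter and pRL-TK Renilla plasmid; after 24 h treated with compounds plus SAG (pathway activator). Gli luciferase normalized to Renilla (dual-luciferase read-out); IC50 = concentration halving normalized signal; mean ± S.D. of 3–5 separate experiments.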

U-251 = test: Antiproliferation activity against human U251 cells assessed as reduction in cell viability incubated for 72 hrs by MTT assay; format: functional, cell-based; conditions: U-251, 72 h; summary of the method: as §1
MDA-MB-468 [2] = test: Antiproliferation activity against human MDA-MB-468 cells assessed as reduction in cell viability incubated for 72 hr by MTT assay; format: functional, cell-based; conditions: MDA-MB-468, 72 h; summary of the method: as §1
AN3-CA = test: Antiproliferation activity against human AN3CA cells assessed as reduction in cell viability incubated for 72 hr by MTT assay; format: functional, cell-based; summary of the method: as §1
[3] = Acute toxicity in Kunming mouse assessed as mortality at 2667 mg/kg, ig observed for 14 days relative to control; format: organism-based; conditions: in vivo, po, read-out: Activity
Summary of the method: (§2)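 Kunming mice, groups of 5 female and 5 male per dose, dosed once by gavage at graded doses; mortality recorded over 14 days as dead/treated and percent. LD50 derived by improved Karber's method: LD50 = lg^-1[xm − i(ΣP − 0.5)], xm log of maximal dose, i log ratio of neighbouring doses; 95% confidence intervals given.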

[4] = Toxicity in BALB/c mouse xenografted with human MDA-MB-468 cells assessed as body weight at 80 to 100 mg/kg, ig measured every day for 21 day; format: organism-based; conditions: in vivo, po, 504 h
Summary of the method: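 Female BALB/c nude mice, 6–8 weeks, given 1.0×10^7 MDA-MB-468 cells s.c. in right posterior flank; at 100 mm3 tumours, randomized into groups of five. Daily gavage at 80 or 100 mg/kg in saline with 0.1% Tween 80, or vehicle alone; body weight recorded daily, tumour volume every 2 days; sacrificed day 21.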

Protein smoothened [5] = target: T1, Protein smoothened (Homo sapiens, UniProt Q99835); test: Binding affinity to recombinant human Smo receptor assessed as association rate constant by SPR analysis
Summary of the method: (§3)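 Surface plasmon resonance with recombinant Smo protein, run in PBS at a flow rate of 2 μL/s and 4 °C. Analytes were injected at 2.5, 5 and 10 μM. The chip was regenerated with 0.5% SDS:glycine-HCl pH 2.0 (1:1). ka, kd, Rmax, KA and KD came from a global fit of the sensorgrams.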

[6] = Acute toxicity in Kunming mouse assessed as mortality at 741 mg/kg, ig observed for 14 days relative to control; format: organism-based; conditions: in vivo, po, read-out: Activity; summary of the method: as §2
Protein smoothened [7] = target: T1, Protein smoothened; test: Binding affinity to recombinant human Smo receptor assessed as dissociation rate constant by SPR analysis; summary of the method: as §3
MCF-10A = test: Cytotoxicity against human MCF10A cells assessed as cell viability incubated for 72 hrs measured by MTT assay; format: cell-based; summary of the method: as §1
MDA-MB-468 [8] = test: Inhibition of hedgehog pathway in human MDA-MB-468 cells assessed as decrease in Smo protein levels in cilia at 28 uM incubated for 24 hrs by immunostaining based confocal microscopic analysis; format: cell-based
Summary of the method: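 MDA-MB-468 cells were treated at 28 μM for 24 h with or without SAG. Cilia were immunostained for acetylated α-tubulin and Smo and imaged by confocal microscopy. Comparisons were made against DMSO and against SAG alone.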

Protein smoothened [9] = target: T1, Protein smoothened; test: Binding affinity to recombinant human Smo receptor assessed as maximum response at equilibrium by SPR analysis; summary of the method: as §3
[10] = Acute toxicity in Kunming mouse assessed as lethality through intragastric administration observed for 14 days; conditions: in vivo, po; summary of the method: as §2
[11] = Acute toxicity in Kunming mouse assessed as mortality at 1778 mg/kg, ig observed for 14 days relative to control; format: organism-based; conditions: in vivo, po, read-out: Activity; summary of the method: as §2
[12] = Acute toxicity in Kunming mouse assessed as mortality at 1111 mg/kg, ig observed for 14 days relative to control; format: organism-based; conditions: in vivo, po, read-out: Activity; summary of the method: as §2
[13] = Acute toxicity in Kunming mouse assessed as mortality at 4000 mg/kg, ig observed for 14 days relative to control; format: organism-based; conditions: in vivo, po, read-out: Activity; summary of the method: as §2
Protein smoothened [14] = target: T1, Protein smoothened; test: Binding affinity to recombinant human Smo receptor assessed as dissociation constant at equilibrium by SPR analysis
[15] = Acute toxicity in Kunming mouse assessed as mortality at 5000 mg/kg, ig observed for 14 days relative to control; format: organism-based; conditions: in vivo, po, read-out: Activity; summary of the method: as §2
Protein smoothened [16] = target: T1, Protein smoothened; test: Binding affinity to recombinant human Smo receptor assessed as association constant at equilibrium by SPR analysis

T1 sequence (Q99835 whole entry): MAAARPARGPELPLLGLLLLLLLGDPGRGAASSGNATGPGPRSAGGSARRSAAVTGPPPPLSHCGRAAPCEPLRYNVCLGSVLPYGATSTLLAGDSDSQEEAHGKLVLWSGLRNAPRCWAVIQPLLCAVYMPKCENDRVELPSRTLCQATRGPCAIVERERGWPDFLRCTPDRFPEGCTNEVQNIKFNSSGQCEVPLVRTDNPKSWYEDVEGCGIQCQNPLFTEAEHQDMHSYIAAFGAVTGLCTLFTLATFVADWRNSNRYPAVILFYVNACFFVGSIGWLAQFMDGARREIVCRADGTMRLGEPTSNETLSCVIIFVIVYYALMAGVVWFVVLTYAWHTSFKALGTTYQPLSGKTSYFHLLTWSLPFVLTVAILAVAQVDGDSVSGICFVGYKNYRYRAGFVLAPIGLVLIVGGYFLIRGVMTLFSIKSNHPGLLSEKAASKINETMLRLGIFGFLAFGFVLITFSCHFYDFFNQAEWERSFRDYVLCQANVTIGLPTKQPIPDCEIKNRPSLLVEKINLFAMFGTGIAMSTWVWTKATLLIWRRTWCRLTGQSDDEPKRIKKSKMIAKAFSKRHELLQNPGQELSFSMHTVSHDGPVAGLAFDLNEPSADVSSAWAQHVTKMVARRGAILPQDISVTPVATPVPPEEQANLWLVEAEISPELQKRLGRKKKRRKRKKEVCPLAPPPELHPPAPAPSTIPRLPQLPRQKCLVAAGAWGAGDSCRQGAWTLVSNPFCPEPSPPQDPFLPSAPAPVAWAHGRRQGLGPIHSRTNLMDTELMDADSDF

Structure (SMILES)	IC50 (HeLa)	IC50 (MDA-MB-231)	IC50 (MCF7)	IC50 (A549)	IC50 (T47D)	IC50 [1]	IC50 (U-251)	IC50 (MDA-MB-468 [2])	IC50 (AN3-CA)	Ka (Protein smoothened [5])	Kdiss (Protein smoothened [7])	Rmax (Protein smoothened [9])	further results
O=C(Nc1ccc(Cl)c(-c2nnc3c(Cl)cccn23)c1)c1cccnc1	> 100 µM	> 100 µM	> 100 µM	> 100 µM	> 100 µM	> 10 µM	> 100 µM	> 100 µM	> 100 µM	–	–	–	–
O=C(Nc1ccc(Cl)c(-c2nnc3c(Cl)cccn23)c1)c1ccccc1	> 100 µM	58.2 µM	> 100 µM	76.9 µM	> 100 µM	0.77 µM	73.5 µM	> 100 µM	67.6 µM	–	–	–	–
CS(=O)(=O)c1ccc(C(=O)Nc2ccc(Cl)c(-c3ccccn3)c2)c(Cl)c1 [VISMODEGIB]	61.7 µM	> 100 µM	> 100 µM	> 100 µM	> 100 µM	0.1 µM	> 100 µM	79 µM	93 µM	179 M⁻¹ s⁻¹	0.0174 ×10⁻³ /s	4.63 RU	mortality at 336 h [3]: 60%; Activity [4]: Non-Toxic; mortality at 336 h [6]: 10%; IC50 (MCF-10A): 89.5 µM; inhibition (MDA-MB-468 [8]): Active; LD50 at 336 h [10]: 2010 mg/kg; mortality at 336 h [11]: 50%; mortality at 336 h [12]: 30%; mortality at 336 h [13]: 80%
O=C(Nc1ccc(Cl)c(-c2nnc3c(Cl)cccn23)c1)c1cccc(Cl)c1	> 100 µM	66.1 µM	71.9 µM	52.7 µM	30.2 µM	0.102 µM	43.1 µM	54.8 µM	68.4 µM	101 M⁻¹ s⁻¹	1.23 ×10⁻³ /s	41.2 RU	Kd (Protein smoothened [14]): 12.1 µM; mortality at 336 h [15]: 0%; KA (Protein smoothened [16]): 8.21 ×10⁴ /M; LD50 at 336 h [10]: > 5000 mg/kg
Cc1nc(C(=O)Nc2ccc(Cl)c(-c3nnc4c(Cl)cccn34)c2)cs1	79.8 µM	> 100 µM	> 100 µM	> 100 µM	> 100 µM	> 10 µM	74.3 µM	> 100 µM	> 100 µM	–	–	–	–

Continued, in another order:

IC50 (HeLa)	IC50 (MDA-MB-231)	IC50 (MCF7)	IC50 (A549)	IC50 (T47D)	IC50 [1]	IC50 (U-251)	IC50 (MDA-MB-468 [2])	Structure (SMILES)	IC50 (AN3-CA)	Ka (Protein smoothened [5])	Kdiss (Protein smoothened [7])	Rmax (Protein smoothened [9])	further results
> 100 µM	> 100 µM	> 100 µM	42.7 µM	> 100 µM	> 10 µM	> 100 µM	> 100 µM	O=C(Nc1ccc(Cl)c(-c2nnc3c(Cl)cccn23)c1)c1ccon1	> 100 µM	–	–	–	–
> 100 µM	37.2 µM	> 100 µM	> 100 µM	> 100 µM	4.27 µM	44.6 µM	> 100 µM	CS(=O)(=O)c1ccc(C(=O)Nc2ccc(Cl)c(-c3nnc4c(Cl)cccn34)c2)c(Cl)c1	> 100 µM	–	–	–	–
86.3 µM	> 100 µM	> 100 µM	46.8 µM	87.6 µM	0.093 µM	> 100 µM	46 µM	O=C(Nc1ccc(Cl)c(-c2nnc3c(Cl)cccn23)c1)c1ccc(C(F)(F)F)nc1Cl	48.3 µM	260 M⁻¹ s⁻¹	0.00275 ×10⁻³ /s	8.44 RU	Kd (Protein smoothened [14]): 0.0106 µM; KA (Protein smoothened [16]): 9.43 ×10⁷ /M
86.4 µM	> 100 µM	88.9 µM	> 100 µM	> 100 µM	2.98 µM	> 100 µM	> 100 µM	CS(=O)(=O)c1cccc(C(=O)Nc2ccc(Cl)c(-c3nnc4c(Cl)cccn34)c2)c1	> 100 µM	–	–	–	–
> 100 µM	> 100 µM	58.4 µM	73.6 µM	> 100 µM	2.73 µM	> 100 µM	> 100 µM	O=C(Nc1ccc(Cl)c(-c2nnc3c(Cl)cccn23)c1)c1ccc(Cl)cc1	> 100 µM	–	–	–	–

From ChEMBL document CHEMBL4622968, “Discovery of [1,2,4]triazolo[4,3-a]pyridines as potent Smoothened inhibitors targeting the Hedgehog pathway with improved antitumor activity in vivo” (Bioorg Med Chem, 2020)
